Test results reported in ChEMBL document CHEMBL1139397, “Thiazolidinone CFTR inhibitors with improved water solubility identified by structure-activity analysis” (Bioorg Med Chem, 2008).
pIC50: −log10 of the molar value. The source made the active and inactive calls. No cut-off for these calls is given here.

System: not listed separately
Assay: Cytotoxicity against rat FRT cells assessed as cell viability at 20 uM after 48 hrs by crystal violet staining
Type: cell-based
Outline: (§1)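 Confluent FRT monolayers exposed to compound for 2 days. Cells were then washed three times, fixed for 30 min and stained with 0.5% crystal violet for 10 min. Dye was extracted in Sorenson's buffer (0.1 M sodium citrate, 50% ethanol, pH 4.2) and read at 650 nm. Percent staining was taken from 8 replicate wells relative to cell-free blanks and vehicle-treated cells.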

SMILES | Activity
O=C1/C(=C/c2ccc(-c3nn[nH]n3)cc2)SC(=S)N1c1cccc(C(F)(F)F)c1 | 87%
O=C(O)c1ccc(/C=C2\SC(=S)N(c3cccc(C(F)(F)F)c3)C2=O)cc1 | 86%
Cc1c(N2C(=O)/C(=C/c3ccc(C(=O)O)cc3)SC2=S)cccc1C(F)(F)F | 89%
O=C(O)c1ccc(/C=C2\SC(=O)N(c3cccc(C(F)(F)F)c3)C2=O)cc1 | 93%

System: not listed separately
Assay: Cytotoxicity against rat FRT cells assessed as cell viability at 50 uM after 48 hrs by crystal violet staining
Type: cell-based
Outline: as §1

SMILES | Activity
O=C1/C(=C/c2ccc(-c3nn[nH]n3)cc2)SC(=S)N1c1cccc(C(F)(F)F)c1 | 73%
Cc1c(N2C(=O)/C(=C/c3ccc(C(=O)O)cc3)SC2=S)cccc1C(F)(F)F | 72%
O=C(O)c1ccc(/C=C2\SC(=O)N(c3cccc(C(F)(F)F)c3)C2=O)cc1 | 91%

Biological target: Cystic fibrosis transmembrane conductance regulator (Homo sapiens, UniProt P13569)
Assay: Inhibition of human wild type CFTR expressed in rat FRT cells assessed as chloride current by short-circuit current measurements
Type: cell-based
Outline: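 FRT cells stably expressing human wildtype CFTR were grown on filters to >1,000 Ω·cm2. Basolateral membrane permeabilized with amphotericin B (250 μg/ml, 30 min). Apical Cl− current was measured under a gradient: basolateral 130 mM NaCl buffer, pH 7.3; apical 65 mM NaCl replaced by gluconate. Solutions at 37 °C under 95% O2/5% CO2. CFTR activated with 100 μM CPT-cAMP, then inhibitor added at increasing concentrations. IC50 fitted from concentration-inhibition data.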

SMILES | pIC50 | Activity
O=C(O)c1cccc(/C=C2\SC(=S)N(c3ccc(C(F)(F)F)cc3)C2=O)c1 | 4.89 | 
O=C(O)c1ccc(Nc2nnc(-c3cccc(C(F)(F)F)c3)s2)cc1 |  | inactive
O=C(O)c1ccc(/C=C2\SC(=S)N(c3ccc(F)c(C(F)(F)F)c3)C2=O)cc1 | 5.82 | 
O=C1/C(=C/c2cc(O)c(O)c(O)c2)SC(=S)N1c1cccc(C(F)(F)F)c1 | 4.96 | 
O=C(O)c1ccc(/C=C2\SC(=S)N(c3cc(C(F)(F)F)cc(C(F)(F)F)c3)C2=O)cc1 | 4.85 | 
O=C1/C(=C/c2ccc(S(=O)(=O)O)cc2)SC(=S)N1c1cccc(C(F)(F)F)c1 | 4.54 | 
O=C(O)c1ccc(/C=C2\SC(=S)N(Cc3cccc(C(F)(F)F)c3)C2=O)cc1 |  | inactive
O=C(O)c1ccc(CC2SC(=S)N(c3cccc(C(F)(F)F)c3)C2=O)cc1 (stereo unspecified) | 4.57 | 
O=C1/C(=C/c2ccc(S(=O)(=O)O)cc2S(=O)(=O)O)SC(=S)N1c1cccc(C(F)(F)F)c1 | 4.30 | 
O=C(O)c1cccc(/C=C2\SC(=S)N(c3cccc(C(F)(F)F)c3)C2=O)c1 | 5.82 | 
CCOC(=O)c1ccc(/C=C2\SC(=S)N(c3cccc(C(F)(F)F)c3)C2=O)cc1 |  | inactive
O=C1/C(=C/c2cc(Br)c(O)c(Br)c2)SC(=S)N1c1cccc(C(F)(F)F)c1 | 5.15 | 
O=C(O)c1ccccc1/C=C1\SC(=S)N(c2ccccc2C(F)(F)F)C1=O | 4.74 | 
COc1cc(Br)ccc1/C=C1\SC(=S)N(c2cccc(C(F)(F)F)c2)C1=O |  | inactive
O=C(O)c1cc(Nc2nnc(-c3cccc(C(F)(F)F)c3)s2)ccc1O |  | inactive
O=C(O)c1ccc(-n2cc(-c3ccc(C(F)(F)F)cc3)nn2)cc1 |  | inactive
O=C1C(C(=S)Nc2ccc(S(=O)(=O)O)o2)SC(=S)N1c1cccc(C(F)(F)F)c1 (stereo unspecified) | 4.57 | 

Results, then the compound that gave them:

pIC50 | Activity | SMILES
4.77 |  | O=C1S/C(=C\c2ccc(-c3nn[nH]n3)cc2)C(=O)N1c1cccc(C(F)(F)F)c1
 | inactive | O=C(O)c1ccc(-n2cc(-c3cccc(C(F)(F)F)c3)nn2)cc1
5.10 |  | O=C1/C(=C/c2cc(Br)c(O)c(Br)c2O)SC(=S)N1c1cccc(C(F)(F)F)c1
 | inactive | NCCNC(=O)c1ccc(/C=C2\SC(=S)N(c3cccc(C(F)(F)F)c3)C2=O)cc1
4.70 |  | O=C(O)c1ccccc1/C=C1\SC(=S)N(c2ccc(C(F)(F)F)cc2)C1=O
4.52 |  | O=C(O)COc1cccc(/C=C2\SC(=S)N(c3cccc(C(F)(F)F)c3)C2=O)c1
5.15 |  | Cc1cccc(N2C(=O)/C(=C/c3ccc(C(=O)O)cc3)SC2=S)c1C
4.62 |  | O=C1/C(=C/c2ccc(O)cc2)SC(=S)N1c1cccc(C(F)(F)F)c1
 | inactive | NC(=O)c1ccc(/C=C2\SC(=S)N(c3cccc(C(F)(F)F)c3)C2=O)cc1
4.55 |  | O=C1/C(=C/c2ccncc2)SC(=S)N1c1cccc(C(F)(F)F)c1
 | inactive | O=C1/C(=C/c2ccc(O)c(O)c2)SC(=S)N1c1cccc(C(F)(F)F)c1
 | inactive | COc1ccc(/C=C2\SC(=S)N(c3cccc(C(F)(F)F)c3)C2=O)cc1
4.49 |  | O=C(O)c1cc(Nc2nc(-c3cccc(C(F)(F)F)c3)cs2)ccc1O
5.30 |  | O=C(O)c1cccc(/C=C2\SC(=S)N(c3ccc(F)c(C(F)(F)F)c3)C2=O)c1
4.55 |  | O=C(O)c1ccc(Nc2nc(-c3cccc(C(F)(F)F)c3)cs2)cc1
4.82 |  | O=C(O)c1ccc(/C=C2\SC(=S)N(c3ccc(Cl)c(C(F)(F)F)c3)C2=O)cc1

pIC50 | Activity | SMILES
 | inactive | CC(=O)OCOC(=O)c1ccc(/C=C2\SC(=S)N(c3cccc(C(F)(F)F)c3)C2=O)cc1
 | inactive | COc1c(Br)cc(/C=C2\SC(=S)N(c3cccc(C(F)(F)F)c3)C2=O)c(O)c1Br
5.30 |  | Cc1cccc(N2C(=O)/C(=C/c3ccc(C(=O)O)cc3)SC2=S)c1
4.72 |  | O=C(O)c1cccc(/C=C2\SC(=S)N(c3ccccc3C(F)(F)F)C2=O)c1
4.82 |  | O=C(O)c1ccc(/C=C2\SC(=S)N(c3ccc(C(F)(F)F)cc3)C2=O)cc1
4.55 |  | O=C1/C(=C/c2ccc(O)c(O)c2O)SC(=S)N1c1cccc(C(F)(F)F)c1
4.60 |  | O=C(O)c1cc(/C=C2\SC(=S)N(c3ccc(C(F)(F)F)cc3)C2=O)ccc1O
4.44 |  | O=C(O)c1ccc(NC2=C(Cl)C(=O)N(c3cccc(C(F)(F)F)c3)C2=O)cc1
5.85 |  | O=C(O)c1cc(/C=C2\SC(=S)N(c3cccc(C(F)(F)F)c3)C2=O)ccc1O
4.82 |  | O=C(O)c1ccccc1/C=C1\SC(=S)N(c2cccc(C(F)(F)F)c2)C1=O
4.92 |  | O=C(O)c1ccc(/C=C2\SC(=S)N(c3ccccc3C(F)(F)F)C2=O)cc1
5.15 |  | O=C(O)c1ccc(SC2CC(=O)N(c3cccc(C(F)(F)F)c3)C2=O)cc1 (stereo unspecified)
5.05 |  | O=C(O)c1ccc(NC(=S)C2SC(=S)N(c3cccc(C(F)(F)F)c3)C2=O)cc1 (stereo unspecified)
4.85 |  | O=C(O)c1cc(/C=C2\SC(=S)N(c3ccccc3C(F)(F)F)C2=O)ccc1O
 | inactive | O=C(NCCO)c1ccc(/C=C2\SC(=S)N(c3cccc(C(F)(F)F)c3)C2=O)cc1
4.70 |  | O=C(O)c1ccc(/C=C2\SC(=S)N(c3cc(C(F)(F)F)ccc3Cl)C2=O)cc1
